For data set [1], the system named is MDA-MB-231. As to the kind of experiment: Effect on total MEK1/2 protein level in human MDA-MB-231 cells at 5 uM incubated for 24 hrs in presence of PDGFRbeta siRNA by Western blot relative to untreated control. The format is cell-based. As to conditions: mda-mb-231, 24 h. On the technique in general: Immunoblotting shows a protein as a band on a membrane.
Data set [2] has as its target Mitogen-activated protein kinase; ERK1/ERK2 (Homo sapiens) (UniProt P27361+P28482). The experiment in a line: Inhibition of ERK1/2 in human MDA-MB-231 cells assessed as ERK1/2 Thr202/Tyr204 phosphorylation level at 2.5 uM incubated for 24 hrs in presence of PDGFRbeta siRNA by Western blot relative to untreated control. It counts as cell-based.
In data set [3] the target is T1, Platelet-derived growth factor receptor beta (Homo sapiens, UniProt P09619). As to the kind of experiment: Inhibition of PDGFRbeta in human MDA-MB-231 cells assessed as C-Raf Ser259 phosphorylation level at 10 uM incubated for 24 hrs in presence of PDGFRbeta siRNA by Western blot relative to untreated control. The format is cell-based.
Data set [4] concerns the target T1, Platelet-derived growth factor receptor beta. The experiment in a line: Inhibition of PDGFRbeta in human MDA-MB-231 cells assessed as C-Raf Ser259 phosphorylation level at 5 uM incubated for 24 hrs in presence of PDGFRbeta siRNA by Western blot relative to untreated control. The format is cell-based.
The target is the same in data set [5]. As to the kind of experiment: Inhibition of PDGFRbeta in human MDA-MB-231 cells assessed as Akt Ser473 phosphorylation level at 2.5 uM incubated for 24 hrs by Western blot relative to untreated control. It counts as cell-based. The gist of the method: (§1)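 Cells were treated 24 h at several concentrations. Pooled adherent and floating cells were lysed in Hepes 50 mM pH 7.4 / 1% Triton X-100 buffer with vanadate, NaF, EDTA, PMSF, aprotinin and leupeptin. Equal protein was run on 10-15% SDS-PAGE and blotted to PVDF. PDGFR-β-AKT-ULK1 pathway phospho-proteins were probed and detected by ECL, with β-actin as loading control.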

In data set [6] the test system is MDA-MB-231. As to the kind of experiment: Effect on total Akt protein level in human MDA-MB-231 cells at 2.5 uM incubated for 24 hrs by Western blot relative to untreated control. It counts as ADME, cell-based. As to conditions: mda-mb-231, 24 h. In outline:
(§2)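 MDA-MB-231 cells were exposed for 24 h. Adherent and floating cells were pooled and lysed for 1 h at 4 °C in 50 mM Hepes pH 7.4 with 1% Triton X-100, orthovanadate, NaF, EDTA, PMSF, aprotinin and leupeptin. After 12,000 rpm clearing, equal protein was run on 10-15% SDS-PAGE and blotted to PVDF. Detection used HRP-ECL, with β-actin as loading control and densitometric quantification.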

For data set [7], the target named is T1, Platelet-derived growth factor receptor beta. As to the kind of experiment: Inhibition of PDGFRbeta in human MDA-MB-231 cells assessed as Akt Ser473 phosphorylation level at 2.5 uM incubated for 24 hrs in presence of PDGFRbeta siRNA by Western blot relative to untreated control. It counts as cell-based. In outline: (§3)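 Cells were transfected with control or PDGFR-β siRNA, then treated with 2.5 μM compound for 24 h. PDGFR-β-AKT-ULK1 pathway phospho-proteins were assessed by western blot: lysis in Hepes pH 7.4 / Triton buffer, 10-15% SDS-PAGE, PVDF, ECL detection, β-actin as loading control.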

Data set [8] has the same target. The experiment in a line: Inhibition of PDGFRbeta in human MDA-MB-231 cells assessed as Akt Thr305 phosphorylation level at 2.5 uM incubated for 24 hrs in presence of PDGFRbeta siRNA by Western blot relative to untreated control. The format is cell-based. The gist of the method:
as §3

The target in data set [9] is T2, Dual specificity mitogen-activated protein kinase kinase; MEK1/2 (Homo sapiens) (UniProt P36507+Q02750). As to the kind of experiment: Inhibition of MEK1/2 in human MDA-MB-231 cells assessed as MEK1/2 Ser217/221 phosphorylation level at 10 uM incubated for 24 hrs in presence of PDGFRbeta siRNA by Western blot relative to untreated control. The format is cell-based.

Data set [10] concerns MDA-MB-231. The experiment in a line: Induction of apoptosis in human MDA-MB-231 cells assessed as change in cleaved PARP protein level at 10 uM incubated for 24 hrs by Western blot method relative to untreated control. The format is functional. The gist of the method: as §2
Data set [11] has as its target T1, Platelet-derived growth factor receptor beta. The experiment in a line: Inhibition of PDGFRbeta in human MDA-MB-231 cells assessed as PDGFRbeta Tyr740 phosphorylation level at 5 uM incubated for 24 hrs by Western blot relative to untreated control. It counts as cell-based. In outline: as §1
The subject of data set [12] is MDA-MB-231. As to the kind of experiment: Induction of apoptosis in human MDA-MB-231 cells assessed as change in cleaved PARP protein level at 5 uM incubated for 24 hrs by Western blot method relative to untreated control. It counts as functional. In outline: as §2
Data set [13] concerns the target T1, Platelet-derived growth factor receptor beta. As to the kind of experiment: Inhibition of PDGFRbeta in human MDA-MB-231 cells assessed as Akt Ser473 phosphorylation level at 2.5 uM incubated for 24 hrs in absence of PDGFRbeta siRNA by Western blot relative to untreated control. It counts as cell-based. In outline:
as §3

For data set [14] the target is unchanged. The experiment in a line: Inhibition of PDGFRbeta in human MDA-MB-231 cells assessed as mTOR Ser2448 phosphorylation level at 10 uM incubated for 24 hrs by Western blot relative to untreated control. The format is cell-based. The gist of the method:
as §1

Data set [15] relates to MDA-MB-231. The experiment in a line: Effect on total ULK1 protein level in human MDA-MB-231 cells at 2.5 uM incubated for 24 hrs by Western blot relative to untreated control. It counts as ADME, cell-based. As to conditions: mda-mb-231, 24 h. In outline:
as §2

Data set [16] has as its target T1, Platelet-derived growth factor receptor beta. The experiment in a line: Inhibition of PDGFRbeta in human MDA-MB-231 cells assessed as Akt Thr305 phosphorylation level at 2.5 uM incubated for 24 hrs in absence of PDGFRbeta siRNA by Western blot relative to untreated control. The format is cell-based. In outline: as §3
The test system of data set [17] is MDA-MB-231. The experiment in a line: Induction of apoptosis in human MDA-MB-231 cells at 2.5 to 10 uM incubated for 24 hrs by Annexin V/propidium iodide staining based flow cytometry. The format is functional, cell-based. Background: Flow cytometry measures light scatter and fluorescence of single cells or particles in a stream.
In data set [18] the target is T2, Dual specificity mitogen-activated protein kinase kinase; MEK1/2 (Homo sapiens). The experiment in a line: Inhibition of MEK1/2 in human MDA-MB-231 cells assessed as MEK1/2 Ser217/221 phosphorylation level at 2.5 uM incubated for 24 hrs in presence of PDGFRbeta siRNA by Western blot relative to untreated control. It counts as cell-based.
In data set [19] the test system is MDA-MB-231. The experiment in a line: Induction of autophagy in human MDA-MB-231 cells assessed as change in LC3-2 protein level at 10 uM incubated for 24 hrs by Western blot method relative to untreated control. The format is functional. In outline: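 MDA-MB-231 cells (ATCC; DMEM, 10% FBS, 5% CO2) were treated 24 h over a concentration series. Adherent and floating cells were pooled and lysed 1 h at 4 °C (50 mM Hepes pH 7.4, 1% Triton X-100, phosphatase/protease inhibitors). Equal protein was run on 10-15% SDS-PAGE, transferred to PVDF, probed for Beclin-1, p62 and LC3 with HRP/ECL detection, and normalised to β-actin.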

For data set [20], the target named is T1, Platelet-derived growth factor receptor beta. As to the kind of experiment: Inhibition of PDGFRbeta in human MDA-MB-231 cells assessed as C-Raf Ser338 phosphorylation level at 2.5 uM incubated for 24 hrs in presence of PDGFRbeta siRNA by Western blot relative to untreated control. It counts as cell-based.
Data set [21] concerns MDA-MB-231. As to the kind of experiment: Effect on total mTOR protein level in human MDA-MB-231 cells at 5 uM incubated for 24 hrs by Western blot relative to untreated control. It counts as ADME, cell-based. As to conditions: mda-mb-231, 24 h. In outline:
as §2

In data set [22] the test system is MDA-MB-231. As to the kind of experiment: Effect on total ERK1/2 protein level in human MDA-MB-231 cells at 5 uM incubated for 24 hrs in presence of PDGFRbeta siRNA by Western blot relative to untreated control. It counts as cell-based. To be noted: mda-mb-231, 24 h.
Data set [23] concerns MDA-MB-231. As to the kind of experiment: Induction of apoptosis in human MDA-MB-231 cells assessed as change in cleaved caspase-3 protein level at 2.5 uM incubated for 24 hrs by Western blot method relative to untreated control. The format is functional. In outline: as §2

These results are taken from ChEMBL document CHEMBL4130442, “Design, synthesis and structure-activity relationship studies of a focused library of pyrimidine moiety with anti-proliferative and anti-metastasis activities in triple negative breast cancer” (Eur J Med Chem, 2017).

Activity calls are given as the source filed them. The calls are words filed in the database; no cut-off is given here.

T1 sequence (P09619 whole entry): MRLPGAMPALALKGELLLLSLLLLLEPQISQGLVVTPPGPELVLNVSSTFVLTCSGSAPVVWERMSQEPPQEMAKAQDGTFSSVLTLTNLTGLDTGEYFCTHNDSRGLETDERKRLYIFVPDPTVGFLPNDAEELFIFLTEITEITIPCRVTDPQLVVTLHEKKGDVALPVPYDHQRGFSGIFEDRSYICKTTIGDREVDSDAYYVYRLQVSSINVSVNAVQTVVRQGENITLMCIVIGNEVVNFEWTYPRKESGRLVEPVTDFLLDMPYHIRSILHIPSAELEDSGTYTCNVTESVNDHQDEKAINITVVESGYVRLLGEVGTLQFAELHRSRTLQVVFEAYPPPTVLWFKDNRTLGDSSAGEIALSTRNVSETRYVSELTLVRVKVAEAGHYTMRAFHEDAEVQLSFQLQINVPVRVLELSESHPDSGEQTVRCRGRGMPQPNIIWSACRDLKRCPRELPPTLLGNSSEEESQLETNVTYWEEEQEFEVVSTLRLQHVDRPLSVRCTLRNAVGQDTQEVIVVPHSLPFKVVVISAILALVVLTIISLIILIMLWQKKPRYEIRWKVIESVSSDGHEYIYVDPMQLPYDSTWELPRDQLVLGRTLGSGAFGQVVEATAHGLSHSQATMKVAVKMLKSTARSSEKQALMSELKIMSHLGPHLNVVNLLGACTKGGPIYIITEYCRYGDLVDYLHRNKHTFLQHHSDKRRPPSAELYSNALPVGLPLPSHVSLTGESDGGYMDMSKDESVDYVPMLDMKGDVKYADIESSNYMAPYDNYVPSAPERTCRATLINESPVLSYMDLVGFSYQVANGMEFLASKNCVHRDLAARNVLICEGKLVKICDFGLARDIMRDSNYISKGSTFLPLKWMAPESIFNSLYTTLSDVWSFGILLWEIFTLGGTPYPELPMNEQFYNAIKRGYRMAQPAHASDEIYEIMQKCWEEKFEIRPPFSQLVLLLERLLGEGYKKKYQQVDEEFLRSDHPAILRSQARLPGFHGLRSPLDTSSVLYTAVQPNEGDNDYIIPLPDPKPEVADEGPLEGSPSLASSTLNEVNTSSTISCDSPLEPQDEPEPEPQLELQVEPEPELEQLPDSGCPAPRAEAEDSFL
T2 sequence (P36507 whole entry, looked up): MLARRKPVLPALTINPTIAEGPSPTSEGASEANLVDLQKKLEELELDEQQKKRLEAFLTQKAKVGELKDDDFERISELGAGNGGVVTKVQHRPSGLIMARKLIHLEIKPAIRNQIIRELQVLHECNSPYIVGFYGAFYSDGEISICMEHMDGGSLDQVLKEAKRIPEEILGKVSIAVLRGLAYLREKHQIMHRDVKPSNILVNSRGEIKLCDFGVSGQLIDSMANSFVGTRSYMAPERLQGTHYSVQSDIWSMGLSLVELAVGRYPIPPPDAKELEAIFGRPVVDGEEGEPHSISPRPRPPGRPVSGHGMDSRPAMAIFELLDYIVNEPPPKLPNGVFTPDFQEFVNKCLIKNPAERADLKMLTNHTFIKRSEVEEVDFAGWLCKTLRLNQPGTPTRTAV
T2 sequence (Q02750 whole entry, looked up): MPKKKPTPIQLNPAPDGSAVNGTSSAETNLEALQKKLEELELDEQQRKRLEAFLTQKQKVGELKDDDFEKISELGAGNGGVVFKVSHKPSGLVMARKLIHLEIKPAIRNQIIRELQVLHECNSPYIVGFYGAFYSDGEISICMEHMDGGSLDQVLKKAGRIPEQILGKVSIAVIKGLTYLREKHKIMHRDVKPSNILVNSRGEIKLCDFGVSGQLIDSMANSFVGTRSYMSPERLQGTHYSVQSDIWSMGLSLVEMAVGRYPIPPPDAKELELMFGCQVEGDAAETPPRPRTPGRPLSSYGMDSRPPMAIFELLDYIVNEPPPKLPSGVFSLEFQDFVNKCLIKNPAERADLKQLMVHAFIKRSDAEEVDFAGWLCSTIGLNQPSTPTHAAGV
Chain of Mitogen-activated protein kinase; ERK1/ERK2 (Homo sapiens) (P27361 whole entry, looked up): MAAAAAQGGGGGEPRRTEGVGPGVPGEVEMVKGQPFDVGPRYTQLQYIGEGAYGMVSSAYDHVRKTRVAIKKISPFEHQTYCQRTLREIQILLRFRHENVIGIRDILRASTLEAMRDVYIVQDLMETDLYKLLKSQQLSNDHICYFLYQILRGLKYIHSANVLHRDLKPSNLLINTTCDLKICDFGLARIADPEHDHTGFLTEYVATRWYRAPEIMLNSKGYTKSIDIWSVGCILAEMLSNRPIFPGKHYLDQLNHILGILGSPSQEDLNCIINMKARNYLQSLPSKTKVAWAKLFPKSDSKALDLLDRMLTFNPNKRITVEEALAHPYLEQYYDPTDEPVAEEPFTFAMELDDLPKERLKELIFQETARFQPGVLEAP
Chain of Mitogen-activated protein kinase; ERK1/ERK2 (Homo sapiens) (P28482 whole entry, looked up): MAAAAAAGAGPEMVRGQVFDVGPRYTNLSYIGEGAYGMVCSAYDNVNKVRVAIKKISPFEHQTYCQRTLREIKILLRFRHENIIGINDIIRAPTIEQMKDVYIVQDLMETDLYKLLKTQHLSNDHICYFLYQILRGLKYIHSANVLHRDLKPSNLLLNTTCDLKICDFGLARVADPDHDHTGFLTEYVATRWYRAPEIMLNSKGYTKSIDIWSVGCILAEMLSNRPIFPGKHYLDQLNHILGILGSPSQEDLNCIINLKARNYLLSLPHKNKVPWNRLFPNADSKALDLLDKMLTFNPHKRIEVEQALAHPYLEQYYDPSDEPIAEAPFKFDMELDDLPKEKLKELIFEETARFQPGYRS

Take `COc1cccc(Nc2cc(N3CCN(C(=O)Nc4ccc(C(F)(F)F)cc4)CC3)ncn2)c1`: the “fold change (FC)” value was 1.08 in [1]; 1.05 in data set [2]; 0.95 in data set [3]; 1.06 in data set [4]; 0.45 in [5]; 0.89 in data set [6]. The fold change (FC) in data set [7] came out at 0.52; in [8], 0.04; in data set [9] it was 1.01; in [10], 0.97; in [11], 0.78; in data set [12] it was 0.85. Also, the fold change (FC) worked out at 0.48 in data set [13]; 0.16 in [14]; 0.89 in data set [15]; 0.05 in data set [16]; 1.12 in data set [18]; 2.7 in data set [19]. The fold change (FC) in [20] turned out to be 0.85; in data set [21], 0.31; in data set [22], 2; in [23], 0.87. In data set [17], the outcome was Active.
